Residues, ends and D or L forms follow the SMILES beside them.
What was measured:
L929 cells = test: Cell proliferation / cytotoxicity MTT assay; type: cell-based; settings: 48 h; for toxicity toward the cells: L929 cells, 10, 25, 50 and 100 μM, IC50 values could not be calculated
Summary of the method: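 L929 cells were seeded at 0.5 × 10^4 cells per well and held 24 h in complete medium. Fluorescein-labelled and unlabelled test peptides were then added at 10, 25, 50 and 100 μM for 48 h. MTT was applied for 4 h at 37 °C in the dark, formazan was dissolved in DMSO, and A570 was read. % viability = treated/untreated absorbance; mean ± SD; two-way ANOVA.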

[1] = tested on: mouse fibroblast 3T3 cells; settings: cell fixation conditions, ref 36 (Rhee et al.); cited from earlier work
3T3 cells = test: Membrane penetrability, fixed cells, fluorescence and confocal microscopy; type: cell-based, mouse; settings: fixed 3T3 cells, 50 μM in PBS, 6 h, 4 °C, confocal microscopy
[2] = ref 43 (Futaki et al.); cited from earlier work

| Compound | toxicity toward the cells (L929 cells) | cellular viability at 25 and 50 μM compared to 10 μM (L929 cells; L929 cells) | localization of CPPs [2] | further results |
| --- | --- | --- | --- | --- |
| CC(C)C[C@H](NC(=O)[C@H](CO)NC(=O)CNC(=O)[C@@H](N)C(C)C)C(=O)N[C@@H](CCCNC(=N)N)C(=O)O [VGSLR] (H-VGSLR-OH) | did not show any significant toxicity | increased progressively | – | – |
| CSIPPEVKFNPFVYLI [C105Y] | – | – | – | localization of the fluorescent-tagged peptide [1]: enriched fluorescence signal in the nucleus in addition to being present in the cytoplasm |
| FITC-VGSLR | does not show any toxicity | increased progressively | – | cell proliferation compared to the untreated cells (L929 cells; L929 cells, 50 μM, absorbance 570 nm, p < 0.0001): higher proliferation; cell viability at 100 μM (L929 cells; L929 cells, 100 μM): reduced viability; subcellular localization (3T3 cells): localization of the peptide at the nucleus was more than that in the cytoplasm |
| GRRRRRRRRRPPQ [R9-TAT] | – | – | in both the cytoplasm and nucleus | – |
| Tat-(48–60): CPP reported by Futaki et al. (GRKKRRQRRRAHQ; UniProt P04608 48-60, looked up, fragment) | – | – | in both the cytoplasm and nucleus | – |
